Reference: ChEMBL document CHEMBL3997808 (J Med Chem, 2017)

Columns and labels:
[1] = Drug metabolism in cynomolgus monkey hepatocytes assessed as 5-(hydroxy(phenyl)methyl)-N-((S)-5-methyl-4-oxo-2,3,4,5-tetrahydrobenzo[b][1,4]oxazepin-3-yl)-1H-1,2,4-triazole-3-carboxamide formation at 10 uM measured up to 4 hrs; assay type: ADME, cell-based, Macaca fascicularis, Hepatocyte
Method in brief: (§1)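 Compound at 10 μM was incubated with hepatocyte suspensions at 1 million cells/mL. Incubation ran at 37°C under 5% CO2:95% O2 for up to 4 h.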

[2] = Drug metabolism in human hepatocytes assessed as 5-benzyl-1H-1,2,4-triazole-3-carboxylic acid formation at 10 uM measured up to 4 hrs; assay type: ADME, cell-based, Hepatocyte; method in brief: as §1
[3] = Lipophilicity, log D of the compound at pH 7.4 by RP-HPLC method; assay type: physicochemical; details: buffer
Method in brief: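 Chromatographic hydrophobicity index (CHI) log D at pH 7.4, calculated from the retention time in a fast-gradient reverse-phase HPLC run.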

[4] = Half-life in rat at 1.1 mg/kg, iv; assay type: ADME, organism-based; details: in vivo
Colon = test: Drug uptake in Han Wistar rat colon at 2 mg/kg, iv administered as 4 hrs infusion; assay type: ADME, organism-based; details: in vivo
Method in brief: (§2)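 Rats received a 4 h iv infusion, after which terminal tissue samples were collected. Parent drug concentrations were measured in each tissue and compared with blood levels.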

[5] = Fraction unbound in cynomolgus monkey blood; assay type: ADME, tissue-based, Macaca fascicularis
[6] = Drug metabolism in rat hepatocytes assessed as 5-(hydroxy(phenyl)methyl)-N-((S)-5-methyl-4-oxo-2,3,4,5-tetrahydrobenzo[b][1,4]oxazepin-3-yl)-1H-1,2,4-triazole-3-carboxamide formation at 10 uM measured up to 4 hrs; assay type: ADME, cell-based, Hepatocyte; method in brief: as §1
Liver = test: Drug uptake in Han Wistar rat liver at 2 mg/kg, iv administered as 4 hrs infusion; assay type: ADME, organism-based; details: in vivo; method in brief: as §2
[7] = Drug metabolism in cynomolgus monkey hepatocytes assessed as glucuronide metabolite M569 formation at 10 uM measured up to 4 hrs; assay type: ADME, cell-based, Macaca fascicularis, Hepatocyte; method in brief: as §1
[8] = Drug metabolism in rat hepatocytes assessed as glucuronide metabolite M553 formation at 10 uM measured up to 4 hrs; assay type: ADME, cell-based, Hepatocyte; method in brief: as §1
[9] = Stability in dog microsomes measured up to 45 mins; assay type: ADME, Canis lupus familiaris, Microsome; details: 0.75 h
[10] = Clearance in cynomolgus monkey at 1.2 mg/kg, iv; assay type: ADME, organism-based, Macaca fascicularis; details: in vivo
[11] = AUC in cynomolgus monkey at 1.9 mg/kg, po; assay type: ADME, organism-based, Macaca fascicularis; details: in vivo
[12] = Drug metabolism in cynomolgus monkey hepatocytes assessed as (S)-5-benzyl-N-(4-oxo-2,3,4,5-tetrahydrobenzo[b][1,4]oxazepin-3-yl)-1H-1,2,4-triazole-3-carboxamide formation at 10 uM measured up to 4 hrs; assay type: ADME, cell-based, Macaca fascicularis, Hepatocyte; method in brief: as §1
[13] = Drug metabolism in cynomolgus monkey hepatocytes assessed as glucuronide metabolite M553 formation at 10 uM measured up to 4 hrs; assay type: ADME, cell-based, Macaca fascicularis, Hepatocyte; method in brief: as §1
[14] = Stability in rat microsomes measured up to 45 mins; assay type: ADME, Microsome; details: 0.75 h
[15] = Drug metabolism in human hepatocytes assessed as (S)-3-amino-5-methyl-2,3-dihydrobenzo[b][1,4]oxazepin-4(5H)-one formation at 10 uM measured up to 4 hrs; assay type: ADME, cell-based, Hepatocyte; method in brief: as §1
[16] = Stability in cynomolgus monkey microsomes measured up to 45 mins; assay type: ADME, Macaca fascicularis, Microsome; details: 0.75 h
[17] = Half-life in cynomolgus monkey at 1.2 mg/kg, iv; assay type: ADME, organism-based, Macaca fascicularis; details: in vivo
[18] = Drug metabolism in rat hepatocytes assessed as (S)-3-amino-5-methyl-2,3-dihydrobenzo[b][1,4]oxazepin-4(5H)-one formation at 10 uM measured up to 4 hrs; assay type: ADME, cell-based, Hepatocyte; method in brief: as §1
[19] = Drug metabolism in cynomolgus monkey hepatocytes assessed as 5-benzyl-1H-1,2,4-triazole-3-carboxylic acid formation at 10 uM measured up to 4 hrs; assay type: ADME, cell-based, Macaca fascicularis, Hepatocyte; method in brief: as §1
[20] = Fraction unbound in dog blood; assay type: ADME, tissue-based, Canis lupus familiaris
MDR1 = test: Permeability across dog MDCK cells expressing MDR1; assay type: ADME, cell-based, Canis lupus familiaris; details: read-out: permeability
[21] = Tmax in cynomolgus monkey at 1.9 mg/kg, po; assay type: ADME, organism-based, Macaca fascicularis; details: in vivo
Rattus norvegicus = test: Toxicity in rat at 2 to 1000 mg/kg, po after 1 month; assay type: organism-based; details: in vivo, 730.5 h
[22] = Volume of distribution at steady state in rat at 1.1 mg/kg, iv; assay type: ADME, organism-based; details: in vivo, read-out: Vdss

With `CN1C(=O)[C@@H](NC(=O)c2nnc(Cc3ccccc3)[nH]2)COc2ccccc21` [GSK2982772] the Drug metabolism [1] was “Metabolite_Detected”, the Drug metabolism [2] was “Metabolite_Detected” and the chromatographic logD [3] was 3.8. The half-life [4] was 234 min, the Drug uptake (Colon) was “Active” and the fraction unbound [5] was 0.11. The Drug metabolism [6] was “Metabolite_Detected”, the Drug uptake (Liver) was “Active” and the Drug metabolism [7] was “Metabolite_Detected”. The Drug metabolism [8] was “Metabolite_Detected”, the Stability [9] was “Stable” and the clearance [10] was 10 mL/min/kg. For the same molecule, the AUC [11] was 2900 ng·h/mL, the Drug metabolism [12] was “Metabolite_Detected” and the Drug metabolism [13] was “Metabolite_Detected”. For the same molecule, the Stability [14] was “Stable”, the Drug metabolism [15] was “Metabolite_Detected” and the Stability [16] was “Stable”. The half-life [17] was 390 min, the Drug metabolism [18] was “Metabolite_Detected” and the Drug metabolism [19] was “Metabolite_Detected”. The fraction unbound [20] was 0.11, the Papp (MDR1) was 21 ×10⁻⁶ cm/s and the Tmax [21] was 1.8 h. For the same molecule, the Activity (Rattus norvegicus) was “Non-Toxic” and the Vd [22] was 2.7 L/kg.
